Activity calls are given as the source filed them. The calls are words filed in the database; no cut-off is given here.

The target of experiment [1] is Vascular endothelial growth factor receptor 2 (Homo sapiens) (UniProt P35968). The experiment in a line: Inhibition of VEGF-165-induced VEGFR2 autophosphorylation at Tyr1175 in serum-starved HUVEC at 2 uM preincubated for 2 hrs followed by VEGF-165 induction measured after 5 mins by Western blot analysis. The experiment is classed as cell-based. A digest of the protocol:
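Serum-starved HUVEC were given 2 µM compound or vehicle for 2 h, then VEGF-165 (50 ng/mL) or PBS for 5 min. Lysates with equal protein were run on SDS-PAGE and immunoblotted for phospho-VEGFR2 (Tyr951, 996, 1056, 1175), p-AKT Ser473, p-ERK1/2 and the total proteins. Detection was by ECL with densitometry. Phospho signals were normalized to total protein, n = 3.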
(In general: In western blotting, separated proteins are transferred to a membrane and probed.)

For experiment [2], the system named is HUVEC. The experiment in a line: Effect on GNG12 gene expression in serum-starved HUVEC after 6 hrs by microarray analysis relative to control. The experiment is classed as functional, Homo sapiens. A digest of the protocol:
(§1)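 Confluent, serum-starved HUVEC (pooled from 3–5 donors, passage ≤4) treated with 2 μM compound or vehicle with 2.5% FBS for 6 h or 24 h. Total RNA hybridized to Illumina Human-HT12 arrays. Data were background-corrected, vst-transformed and rsn-normalized. Hits called by moderated paired t-test versus DMSO-treated cells, p < 0.05 and log2 fold change >|0.5|.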

The subject of experiment [3] is HUVEC. The experiment in a line: Effect on KIF22 gene expression in serum-starved HUVEC after 6 hrs by microarray analysis relative to control. The format is functional, Homo sapiens. Summed up: (§2)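 Serum-starved confluent HUVEC (pooled from 3–5 donors, passage ≤4) were treated with 2 μM compound or vehicle in 2.5% FBS for 6 h or 24 h, and total RNA was isolated. Hybridization was on Illumina Human-HT12. Data were processed with bgAdjust, vst and rsn normalization. Changes versus DMSO were called by moderated paired t-test at p < 0.05 and |log2 fold change| > 0.5.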

Experiment [4] concerns HUVEC. The experiment in a line: Effect on DLGAP5 gene expression in serum-starved HUVEC after 24 hrs by microarray analysis relative to control. The experiment is classed as functional, Homo sapiens. Summed up:
as §1

Experiment [5] deals with HUVEC. The experiment in a line: Effect on KIF20A gene expression in serum-starved HUVEC after 24 hrs by microarray analysis relative to control. The format is functional, Homo sapiens. Summed up: as §1
Experiment [6] concerns HUVEC. Nature of the experiment: Effect on MMP1 gene expression in serum-starved HUVEC after 24 hrs by microarray analysis relative to control. The format is functional, Homo sapiens. Summed up: as §2
In experiment [7] the test system is HUVEC. The experiment in a line: Effect on RNU1-3 gene expression in serum-starved HUVEC after 24 hrs by microarray analysis relative to control. The experiment is classed as functional, Homo sapiens. Summed up: as §2
Experiment [8] relates to HUVEC. Nature of the experiment: Effect on DLC1 gene expression in serum-starved HUVEC after 6 hrs by microarray analysis relative to control. The format is functional, Homo sapiens. A digest of the protocol:
as §1

Experiment [9] relates to HUVEC. The experiment in a line: Effect on DLC1 gene expression in serum-starved HUVEC after 24 hrs by microarray analysis relative to control. The format is functional, Homo sapiens. A digest of the protocol:
as §1

In experiment [10] the test system is HUVEC. The experiment in a line: Effect on MSMP gene expression in serum-starved HUVEC after 24 hrs by microarray analysis relative to control. The experiment is classed as functional, Homo sapiens. A digest of the protocol: as §2
Experiment [11] concerns HUVEC. Nature of the experiment: Effect on CALD1 gene expression in serum-starved HUVEC after 6 hrs by microarray analysis relative to control. The experiment is classed as functional, Homo sapiens. Summed up: (§3)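 Serum-starved confluent HUVEC treated with 2 μM compound or DMSO in 2.5% FBS for 6 h or 24 h; RNA hybridized to Illumina Human-HT12 arrays. Data background-corrected, vst-transformed and rsn-normalized. Differential probes called by moderated paired t-test (limma) at p < 0.05 and log2 fold change >|0.5| vs DMSO.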

In experiment [12] the test system is HUVEC. The experiment in a line: Effect on CCNB2 gene expression in serum-starved HUVEC after 6 hrs by microarray analysis relative to control. The experiment is classed as functional, Homo sapiens. Summed up: as §3
For experiment [13], the system named is HUVEC. Nature of the experiment: Effect on ERAP2 gene expression in serum-starved HUVEC after 6 hrs by microarray analysis relative to control. The experiment is classed as functional, Homo sapiens. A digest of the protocol:
as §1

The subject of experiment [14] is HUVEC. Nature of the experiment: Effect on KIFC1 gene expression in serum-starved HUVEC after 6 hrs by microarray analysis relative to control. The experiment is classed as functional, Homo sapiens. Summed up: as §2
In experiment [15] the test system is HUVEC. The experiment in a line: Effect on PTTG3P gene expression in serum-starved HUVEC after 6 hrs by microarray analysis relative to control. The format is functional, Homo sapiens. A digest of the protocol: (§4)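 Confluent serum-starved HUVEC (primary, pooled from 3–5 donors, passage ≤4) treated with 2 μM compound or DMSO vehicle in 2.5% FBS for 6 h or 24 h. Total RNA hybridized to Illumina Human-HT12 arrays, background-corrected, vst-transformed and rsn-normalized. Differential expression versus DMSO by moderated paired t-test (p < 0.05, |log2 fold change| > 0.5).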

Experiment [16] relates to HUVEC. Nature of the experiment: Effect on RNVU1-18 gene expression in serum-starved HUVEC after 6 hrs by microarray analysis relative to control. The experiment is classed as functional, Homo sapiens. A digest of the protocol: as §2
Experiment [17] deals with HUVEC. The experiment in a line: Effect on RNVU1-7 gene expression in serum-starved HUVEC after 6 hrs by microarray analysis relative to control. The format is functional, Homo sapiens. Summed up:
as §4

Experiment [18] concerns HUVEC. The experiment in a line: Effect on SPC24 gene expression in serum-starved HUVEC after 6 hrs by microarray analysis relative to control. The experiment is classed as functional, Homo sapiens. A digest of the protocol: as §4
For experiment [19], the system named is HUVEC. Nature of the experiment: Effect on UBE2C gene expression in serum-starved HUVEC after 6 hrs by microarray analysis relative to control. The format is functional, Homo sapiens. A digest of the protocol:
as §4

Experiment [20] relates to HUVEC. Nature of the experiment: Effect on ZWINT gene expression in serum-starved HUVEC after 6 hrs by microarray analysis relative to control. The format is functional, Homo sapiens. A digest of the protocol:
as §2

For experiment [21], the system named is HUVEC. The experiment in a line: Effect on ASPM gene expression in serum-starved HUVEC after 24 hrs by microarray analysis relative to control. The experiment is classed as functional, Homo sapiens. A digest of the protocol:
as §3

In experiment [22] the test system is HUVEC. The experiment in a line: Effect on BIRC5 gene expression in serum-starved HUVEC after 24 hrs by microarray analysis relative to control. The experiment is classed as functional, Homo sapiens. A digest of the protocol: as §3
In experiment [23] the test system is HUVEC. Nature of the experiment: Effect on CALD1 gene expression in serum-starved HUVEC after 24 hrs by microarray analysis relative to control. The format is functional, Homo sapiens. Summed up: as §3
Experiment [24] concerns HUVEC. The experiment in a line: Effect on CCNB2 gene expression in serum-starved HUVEC after 24 hrs by microarray analysis relative to control. The experiment is classed as functional, Homo sapiens. A digest of the protocol:
as §3

Experiment [25] concerns HUVEC. The experiment in a line: Effect on CDC20 gene expression in serum-starved HUVEC after 24 hrs by microarray analysis relative to control. The experiment is classed as functional, Homo sapiens. A digest of the protocol:
as §3

Experiment [26] deals with HUVEC. The experiment in a line: Effect on CENPA gene expression in serum-starved HUVEC after 24 hrs by microarray analysis relative to control. The format is functional, Homo sapiens. Summed up:
as §3

Experiment [27] relates to HUVEC. The experiment in a line: Effect on ERAP2 gene expression in serum-starved HUVEC after 24 hrs by microarray analysis relative to control. The experiment is classed as functional, Homo sapiens. A digest of the protocol: as §1
The subject of experiment [28] is HUVEC. The experiment in a line: Effect on PTTG1 gene expression in serum-starved HUVEC after 24 hrs by microarray analysis relative to control. The experiment is classed as functional, Homo sapiens. A digest of the protocol: as §4
In experiment [29] the test system is HUVEC. The experiment in a line: Effect on RNVU1-18 gene expression in serum-starved HUVEC after 24 hrs by microarray analysis relative to control. The experiment is classed as functional, Homo sapiens. A digest of the protocol: as §4
Experiment [30] has as its system HUVEC. The experiment in a line: Effect on RNVU1-7 gene expression in serum-starved HUVEC after 24 hrs by microarray analysis relative to control. The experiment is classed as functional, Homo sapiens. A digest of the protocol:
as §4

Experiment [31] has as its system HUVEC. The experiment in a line: Effect on SPC24 gene expression in serum-starved HUVEC after 24 hrs by microarray analysis relative to control. The experiment is classed as functional, Homo sapiens. A digest of the protocol: as §4
The test system of experiment [32] is HUVEC. Nature of the experiment: Effect on UBE2C gene expression in serum-starved HUVEC after 24 hrs by microarray analysis relative to control. The experiment is classed as functional, Homo sapiens. Summed up:
as §4

The subject of experiment [33] is HUVEC (Homo sapiens). The experiment in a line: Antiproliferative activity against human HUVEC cells assessed as decrease in VEGF-165-induced cell growth at 0.5 to 2 uM after 24 to 48 hrs by MTT assay. For orientation: Tetrazolium assays rely on reduction of a dye to a coloured formazan, in cell work by metabolically active cells.
Experiment [34] deals with HUVEC (Homo sapiens). Nature of the experiment: Antiproliferative activity against human HUVEC cells assessed as decrease in VEGF-165-induced cell growth at 0.5 to 2 uM after 24 to 48 hrs by CyQUANT cell proliferation assay.

Vascular endothelial growth factor receptor 2 (Homo sapiens), sequence (P35968 whole entry): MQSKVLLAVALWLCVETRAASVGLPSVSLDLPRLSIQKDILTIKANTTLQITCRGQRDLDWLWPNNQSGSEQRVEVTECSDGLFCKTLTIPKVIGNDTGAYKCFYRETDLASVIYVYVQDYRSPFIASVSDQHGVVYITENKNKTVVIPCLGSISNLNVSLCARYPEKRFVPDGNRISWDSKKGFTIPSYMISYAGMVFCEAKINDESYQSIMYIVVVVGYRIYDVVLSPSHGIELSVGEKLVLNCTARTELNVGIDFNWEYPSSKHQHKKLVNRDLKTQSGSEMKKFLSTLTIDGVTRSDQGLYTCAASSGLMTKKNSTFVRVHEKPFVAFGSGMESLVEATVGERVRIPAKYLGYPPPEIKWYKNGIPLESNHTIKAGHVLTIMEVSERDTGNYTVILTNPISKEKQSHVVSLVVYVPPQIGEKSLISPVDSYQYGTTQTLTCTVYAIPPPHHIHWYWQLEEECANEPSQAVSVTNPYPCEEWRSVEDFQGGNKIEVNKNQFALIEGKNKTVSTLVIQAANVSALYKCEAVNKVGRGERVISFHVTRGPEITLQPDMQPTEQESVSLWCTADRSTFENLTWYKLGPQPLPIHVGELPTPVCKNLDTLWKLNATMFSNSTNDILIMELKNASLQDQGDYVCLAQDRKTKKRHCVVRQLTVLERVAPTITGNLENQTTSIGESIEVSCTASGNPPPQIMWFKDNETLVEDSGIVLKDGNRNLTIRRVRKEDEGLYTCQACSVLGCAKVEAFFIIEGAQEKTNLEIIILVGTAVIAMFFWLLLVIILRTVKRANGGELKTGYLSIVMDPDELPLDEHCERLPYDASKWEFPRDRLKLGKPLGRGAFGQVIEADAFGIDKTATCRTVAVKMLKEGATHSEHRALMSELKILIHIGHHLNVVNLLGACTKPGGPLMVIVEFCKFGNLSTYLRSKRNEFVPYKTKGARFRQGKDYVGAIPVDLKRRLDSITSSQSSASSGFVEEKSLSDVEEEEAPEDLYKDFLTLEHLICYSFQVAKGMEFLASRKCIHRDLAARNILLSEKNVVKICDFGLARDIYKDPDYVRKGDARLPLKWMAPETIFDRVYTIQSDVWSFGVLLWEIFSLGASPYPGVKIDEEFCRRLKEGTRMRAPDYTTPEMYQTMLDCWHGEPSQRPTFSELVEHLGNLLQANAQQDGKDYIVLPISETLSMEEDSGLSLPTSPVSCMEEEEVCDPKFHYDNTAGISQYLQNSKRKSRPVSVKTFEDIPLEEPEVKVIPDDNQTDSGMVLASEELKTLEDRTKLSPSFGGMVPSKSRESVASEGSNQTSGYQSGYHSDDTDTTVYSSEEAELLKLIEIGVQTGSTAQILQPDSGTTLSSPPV

`COc1ccc(Cn2nc(-c3ccccc3)c3cc(Nc4ccc(N5CCN(C)CC5)cc4)nc(N4CCNCC4)c32)cc1`: in experiment [1], the inhibition entry is “Active”. For the same compound, the log2FC in [2] is listed as 0.6358; in experiment [3], -0.0345; in experiment [4], -0.516; in [5], -0.5596; in [6] it was -0.646; in experiment [7], 0.1133. Moreover, the log2FC is reported as 0.3681 in experiment [8], 0.5215 in experiment [9] and -0.652 in experiment [10].
`COc1ccc(Cn2nc(-c3ccccc3)c3cc(Cl)nc(N4CCNCC4)c32)cc1`: the inhibition entry in [1] was “Active”. In addition, the “fold change (FC)” value is 0.5218 in experiment [11], 0.5171 in [13], 0.5853 in [2] and 0.0022 in [14]. The log2FC in experiment [12] was -0.1297; in experiment [15], -0.1207; in experiment [16], -0.6107; in [17], -0.5056; in experiment [18], 0.1186; in [19], -0.1374. The log2FC in experiment [20] is recorded as 0.1395; in experiment [21], -0.5316; in experiment [22] it was -0.6034; in experiment [23], 0.263; in [24], -0.5884; in [25], -0.6535. In addition, the log2FC is given as -0.5592 in experiment [26]; 0.2703 in experiment [27]; -0.5549 in experiment [5]; -0.6261 in [28]; -0.1906 in [7]; -0.1577 in experiment [29]. In addition, the log2FC is -0.1037 in [30]; -0.732 in experiment [31]; -0.5278 in experiment [32]; 0.5758 in experiment [8]; -0.0926 in experiment [9]; -0.6932 in [10]. The result in [33] and in experiment [34] was Active.
As to `COc1ccc(Cn2nc(-c3ccccc3)c3cc(Nc4ccc(N5CCN(C)CC5)cc4)nc(N4CCN(C)CC4)c32)cc1`, in experiment [1], the inhibition entry is “Active”. Also, the “fold change (FC)” value in experiment [11] was 0.5101; in [13], 0.5068; in experiment [3], -0.1033; in experiment [14], -0.2068. The log2FC in experiment [12] is on record as -0.1003; in experiment [15], -0.2702; in experiment [16], -0.6156; in [17], -0.536; in [18], -0.1032; in [19], -0.2671. The log2FC is on record as -0.3223 in [20]; -0.6736 in experiment [21]; -0.6896 in [22]; 0.0259 in experiment [23]; -0.7404 in experiment [24]; -0.9562 in [25]. Moreover, the log2FC in experiment [26] is -0.6147; in experiment [4], -0.8206; in experiment [27] it was 0.0121; in experiment [5] it was -0.9386; in [6], 0.5814; in [28] it was -0.8594. Further, the log2FC was 0.1009 in [7]; -0.0118 in [29]; 0.1142 in [30]; -0.7666 in experiment [31]; -0.9349 in [32]. The outcome in experiment [33] and in experiment [34] was Active.

These data come from ChEMBL document CHEMBL3856209, “Novel pyrazolopyridine derivatives as potential angiogenesis inhibitors: Synthesis, biological evaluation and transcriptome-based mechanistic analysis” (Eur J Med Chem, 2016).
